Source: ChEMBL document CHEMBL4725388, “Characterization of Aminobenzylphenols as Protein Disulfide Isomerase Inhibitors in Glioblastoma Cell Lines” (J Med Chem, 2020)
pIC50: −log10 of the molar value. The source made the active and inactive calls. The rule behind the calls is not given here.

Columns and labels:
[1] = molecular target: T1, Protein disulfide-isomerase (Homo sapiens, UniProt P07237); assay: Binding affinity to recombinant human wild-type N-terminal His-tagged PDIA1 expressed in Escherichia coli strain BL21(DE3) assessed as change in melting temperature at 100 uM by ROX dye based thermal shift assay
Target sequence in this assay (P07237 18-508 limits assumed): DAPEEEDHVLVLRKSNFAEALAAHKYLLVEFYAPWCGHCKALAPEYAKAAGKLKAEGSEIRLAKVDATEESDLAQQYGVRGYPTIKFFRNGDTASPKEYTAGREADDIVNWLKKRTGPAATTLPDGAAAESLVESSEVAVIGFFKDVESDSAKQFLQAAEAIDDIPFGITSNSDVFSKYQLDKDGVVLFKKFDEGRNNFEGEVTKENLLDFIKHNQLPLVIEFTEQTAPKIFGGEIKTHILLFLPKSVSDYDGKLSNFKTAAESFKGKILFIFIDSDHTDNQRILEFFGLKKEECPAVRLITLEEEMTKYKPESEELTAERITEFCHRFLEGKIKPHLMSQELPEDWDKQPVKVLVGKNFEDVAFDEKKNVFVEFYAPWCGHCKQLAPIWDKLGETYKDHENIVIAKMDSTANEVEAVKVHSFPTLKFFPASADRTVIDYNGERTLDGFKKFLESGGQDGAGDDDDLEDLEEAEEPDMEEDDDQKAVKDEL

[2] = molecular target: T1, Protein disulfide-isomerase; assay: Inhibition of recombinant human wild-type N-terminal His-tagged PDIA1 expressed in Escherichia coli strain BL21(DE3) at 10 uM using bovine insulin as substrate preincubated for 1 hr followed by substrate addition in presence of N-acetyl cysteine
Outline: (§1)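 Compound incubated with N-acetyl cysteine before addition to the PDI reductase assay with PDIA1, at a final compound concentration of 10 μM.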
Target sequence in this assay (P07237 18-508 limits assumed): as above

[3] = molecular target: T1, Protein disulfide-isomerase; assay: Displacement of ANS from recombinant human wild-type N-terminal His-tagged PDIA1 expressed in Escherichia coli strain BL21(DE3) at 100 uM measured after 1 hr by fluorescence assay
Target sequence in this assay (P07237 18-508 limits assumed): as above

[4] = molecular target: T1, Protein disulfide-isomerase; assay: Inhibition of recombinant human wild-type N-terminal His-tagged PDIA1 expressed in Escherichia coli strain BL21(DE3) at 10 uM using bovine insulin as substrate preincubated for 1 hr followed by substrate addition in presence of glutathione
Outline: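 Glutathione added to the PDI reaction buffer before 10 μM compound; screening done with 5 mM GSH, reductase assay DTT at 500 μM.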
Target sequence in this assay (P07237 18-508 limits assumed): as above

[5] = molecular target: T1, Protein disulfide-isomerase; assay: Inhibition of recombinant human wild-type N-terminal His-tagged PDIA1 expressed in Escherichia coli strain BL21(DE3) assessed as ratio of Kinact to Ki using bovine insulin as substrate preincubated for 5 to 60 mins followed by substrate addition; details: time min 5-60
Outline: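 Activity measured in PDI reductase assay (insulin substrate, absorbance followed over time) at several inhibitor concentrations and preincubation times of 5 to 60 minutes; kinact/KI derived from concentration- and time-dependent inhibition curves.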
Target sequence in this assay (P07237 18-508 limits assumed): as above

[6] = molecular target: T1, Protein disulfide-isomerase; assay: Inhibition of recombinant human wild-type N-terminal His-tagged PDIA1 expressed in Escherichia coli strain BL21(DE3) at 10 uM using bovine insulin as substrate preincubated for 1 hr followed by substrate addition in absence of glutathione
Target sequence in this assay (P07237 18-508 limits assumed): as above

Homo sapiens = organism: Homo sapiens; assay: Binding affinity to recombinant human wild-type N-terminal His-tagged PDIA1 C53S mutant expressed in Escherichia coli strain BL21(DE3) assessed as adduct formation at 100 uM measured after 30 mins in presence of DTT by Q-TOF MS analysis
U-87 MG [7] = assay: Inhibition of colony formation in BSO-treated human U-87 MG cells at 0.3 to 30 uM measured after 10 to 14 days by crystal violet staining based assay; type: functional, cell-based; details: U-87MG ATCC, dose microM 0.3-30, time day 10-14
Outline: (§2)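 U-87 MG cells pretreated with BSO for 24 hours before compound addition; read-out by colony formation assay.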

[8] = molecular target: T1, Protein disulfide-isomerase; assay: Inhibition of recombinant human wild-type N-terminal His-tagged PDIA1 expressed in Escherichia coli strain BL21(DE3) using bovine insulin as substrate preincubated for 1 hr followed by substrate addition
Outline: (§3)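 IC50 from dose-response curves; PDI reductase assay for enzyme, MTT in U-87 MG cells for cytotoxicity; mean ± SD of at least three independent experiments.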
Target sequence in this assay (P07237 whole entry): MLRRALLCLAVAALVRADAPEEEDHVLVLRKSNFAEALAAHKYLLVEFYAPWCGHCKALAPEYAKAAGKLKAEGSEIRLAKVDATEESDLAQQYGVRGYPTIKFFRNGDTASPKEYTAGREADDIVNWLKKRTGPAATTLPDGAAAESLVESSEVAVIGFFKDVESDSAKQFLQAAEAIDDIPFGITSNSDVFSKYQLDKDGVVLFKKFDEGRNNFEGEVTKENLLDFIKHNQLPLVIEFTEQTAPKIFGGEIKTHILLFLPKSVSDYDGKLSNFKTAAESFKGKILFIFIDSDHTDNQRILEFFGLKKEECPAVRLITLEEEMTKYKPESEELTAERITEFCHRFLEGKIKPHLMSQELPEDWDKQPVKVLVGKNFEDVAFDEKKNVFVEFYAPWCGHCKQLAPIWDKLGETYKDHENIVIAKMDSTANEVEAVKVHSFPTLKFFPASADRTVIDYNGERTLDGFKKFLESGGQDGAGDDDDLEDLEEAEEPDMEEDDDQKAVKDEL

[9] = molecular target: T1, Protein disulfide-isomerase; assay: Binding affinity to recombinant human wild-type N-terminal His-tagged PDIA1 expressed in Escherichia coli strain BL21(DE3) assessed as adduct formation at 100 uM measured after 30 mins in presence of DTT by Q-TOF MS analysis
Outline: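 Recombinant PDI at 10 μM incubated 30 min with 100 μM compound and 100 μM DTT before injection; adducts detected by quadrupole time-of-flight mass spectrometry.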

[10] = molecular target: T1, Protein disulfide-isomerase; assay: Inhibition of recombinant human wild-type N-terminal His-tagged PDIA1 expressed in Escherichia coli strain BL21(DE3) at 1.1 to 90 uM using bovine insulin as substrate preincubated for 1 hr followed by substrate addition in presence of glutathione; details: dose microM 1.1-90, time 1.0 hrs
U-87 MG [11] = assay: Inhibition of colony formation in BSO-treated human U-87 MG cells at 0.3 to 3 uM measured after 10 to 14 days by crystal violet staining based assay; type: functional, cell-based; details: U-87MG ATCC, dose microM 0.3-3, time day 10-14; outline: as §2
U-87 MG [12] = assay: Cytotoxicity against human U-87 MG cells assessed as growth inhibition at 30 uM measured after 72 hrs by MTT assay relative to control; type: functional, U-87MG ATCC; details: read-out: GI
Outline: (§4)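 Single-concentration screen: percent inhibition of cell growth at 30 μM in U-87 MG and MIA PaCa-2 cells by MTT.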

[13] = molecular target: T1, Protein disulfide-isomerase; assay: Irreversible inhibition of recombinant human wild-type N-terminal His-tagged PDIA1 expressed in Escherichia coli strain BL21(DE3) at 400 uM using bovine insulin as substrate preincubated for 30 mins followed by 100-fold dilution substrate addition further incubated for 1 hr and subsequent substrate addition; details: time 1.5 hrs
[14] = system: Protein disulfide-isomerase (Homo sapiens), P07237 [H256A]; assay: Inhibition of recombinant human wild-type N-terminal His-tagged PDIA1 H256A mutant expressed in Escherichia coli strain BL21(DE3) using bovine insulin as substrate preincubated for 1 hr followed by substrate addition
Chain of Protein disulfide-isomerase (Homo sapiens), P07237 [H256A] (P07237 whole entry H256A): as the sequence (P07237 whole entry) above, with H256A counted along it

MIA PaCa-2 = assay: Cytotoxicity against human MIA PaCa-2 cells assessed as growth inhibition at 30 uM measured after 72 hrs by MTT assay relative to control; type: functional; details: read-out: GI; outline: as §4
[15] = molecular target: T1, Protein disulfide-isomerase; assay: Inhibition of recombinant human wild-type N-terminal His-tagged PDIA1 expressed in Escherichia coli strain BL21(DE3) at 10 uM using bovine insulin as substrate […]; outline: as §1
[16] = molecular target: T1, Protein disulfide-isomerase; assay: Displacement of PACMA57 from recombinant human wild-type N-terminal His-tagged PDIA1 expressed in Escherichia coli strain BL21(DE3) at 100 uM measured after overnight incubation by gel-based imaging analysis
U-87 MG [17] = assay: Cytotoxicity against human U-87 MG cells assessed as growth inhibition measured after 72 hrs by MTT assay; type: functional, cell-based, U-87MG ATCC; outline: as §3
[18] = molecular target: T1, Protein disulfide-isomerase; assay: Inhibition of recombinant human wild-type N-terminal His-tagged PDIA1 expressed in Escherichia coli strain BL21(DE3) at 40 uM using bovine insulin as substrate preincubated for 1 hr followed by substrate addition relative to control
[19] = molecular target: T1, Protein disulfide-isomerase; assay: Binding affinity to recombinant human wild-type N-terminal His-tagged PDIA1 expressed in Escherichia coli strain BL21(DE3) assessed as increase in protein mass at 100 uM measured after 30 mins in presence of GSTO1 and GRP78 by Q-TOF MS analysis relative to control
Outline: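 100 μM compound incubated 30 min with a mix of 10 μM PDI, 10 μM GSTO1 and 10 μM GRP78 (GRP78 as non-specific binding control); protein masses read by QTOF MS before/after.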

U-87 MG [20] = assay: Inhibition of colony formation in BSO-treated human U-87 MG cells at 0.3 to 10 uM measured after 10 to 14 days by crystal violet staining based assay; type: functional, cell-based; details: U-87MG ATCC, dose microM 0.3-10, time day 10-14; outline: as §2

| Structure (SMILES) | pIC50 [8] | pIC50 (U-87 MG [17]) | also measured |
| --- | --- | --- | --- |
| N#Cc1cccc(/C=C/C(=O)c2ccc(O)cc2)c1 |  |  | ΔTm [1]: 1.55 °C; inhibition [2]: inactive; inhibition [3]: Active; inhibition [4]: inactive |
| C#CC(=O)N(c1ccc(OC)cc1OC)C(C(=O)NCC(=O)OCC)c1cccs1 (centres undefined) |  |  | ΔTm [1]: 0.18 °C; Ratio [5]: 2 10^2/M/s; inhibition [2]: inactive; inhibition [4]: inactive |
| CN(C)c1ccc(C(Nc2ncccn2)c2cc3c(cc2O)OCO3)cc1 (centres undefined) |  |  | inhibition [6]: 88%; inhibition [4]: 64% |
| Oc1c(C(c2ccc(F)cc2)N2CCNCC2)ccc2cncnc12 (centres undefined) | 5.92 |  | inhibition [6]: 100%; Activity (Homo sapiens): Active; inhibition (U-87 MG [7]): inactive; inhibition [4]: 44%; Activity [9]: Active |
| Oc1c(C(c2ccc(F)cc2)N2CCN(C(c3ccc(F)cc3)c3ccc4cncnc4c3O)CC2)ccc2cncnc12 (centres undefined) |  |  | Activity (Homo sapiens): Active; inhibition (U-87 MG [7]): Active; inhibition [10]: Active; Activity [9]: Active |
| COc1ccc(C(c2cc3c(cc2O)OCO3)N2CCOCC2)cc1OC (centres undefined) | 6.52 | 4.74 | ΔTm [1]: -0.36 °C; Ratio [5]: 2.6 10^3/M/s; inhibition (U-87 MG [11]): Active; inhibition of growth at 30 µM (U-87 MG [12]): > 40%; inhibition [2]: inactive; inhibition [13]: Active; inhibition [3]: inactive; inhibition [14]: Active; inhibition of growth at 30 µM (MIA PaCa-2): > 40%; inhibition [15]: Active; inhibition [16]: Active; inhibition [18]: 50%; inhibition [4]: inactive |
| Oc1c(C(c2ccc(F)cc2)N2CCCCC2)ccc2cccnc12 (centres undefined) | 6.16 | 4.43 | inhibition of growth at 30 µM (U-87 MG [12]): 54% |
| Oc1cc2c(cc1C(c1ccc(F)cc1)N1CCCCC1)CCC2 (centres undefined) | < 4.52 |  | Activity [19]: inactive; inhibition [16]: inactive |
| COC(=O)C1(C)c2[nH]c3ccccc3c2CCN1C(=O)CCl (centres undefined) |  |  | Ratio [5]: 1.7 10^2/M/s |
| COc1cccc(C(c2cc3c(cc2O)OCO3)N2CCOCC2)c1OC (centres undefined) | 5.97 | 4.49 | inhibition of growth at 30 µM (U-87 MG [12]): 66%; inhibition [13]: inactive; fold change (FC) [19]: 2; Activity [9]: Active |
| COc1cc(C(c2cc3c(cc2O)OCO3)N2CCCC2)cc(OC)c1OC (centres undefined) | 6.74 | 4.62 |  |
| O=C(O)c1ccc(NC(c2ccccc2)c2ccc3cccnc3c2O)cc1 (centres undefined) | 6.52 | < 5.00 |  |
| O=[N+]([O-])c1ccc(NC(c2ccccc2)c2ccc3cccnc3c2O)cc1 (centres undefined) | 6.82 | < 5.00 |  |
| COc1cc(C(c2cc3c(cc2O)OCO3)N2CCOCC2)cc(OC)c1OC (centres undefined) | 6.19 | < 5.00 |  |
| Cc1ccnc(NC(c2ccccc2F)c2ccc3cccnc3c2O)c1 (centres undefined) | 6.06 | 4.88 |  |
| COc1cccc(C(Nc2ncccn2)c2cc3c(cc2O)OCO3)c1O (centres undefined) | 5.04 | < 5.00 |  |
| NC(=O)NC(c1ccc(O)cc1)c1cc2c(cc1O)OCO2 (centres undefined) | < 4.40 | < 5.00 |  |
| Cc1cc(C)c(C(Nc2ccccn2)c2ccc3cccnc3c2O)c(C)c1 (centres undefined) | 6.72 | 5.00 |  |
| COc1ccc(C(c2cc3c(cc2O)OCO3)N2CCCCC2)cc1 (centres undefined) | 6.06 | 4.55 |  |

| Structure (SMILES) | pIC50 [8] | pIC50 (U-87 MG [17]) | also measured |
| --- | --- | --- | --- |
| Oc1c(C(Nc2ccccn2)c2ccc(Cl)cc2)ccc2cccnc12 (centres undefined) | 6.77 | 4.97 | ΔTm [1]: -0.05 °C; inhibition (U-87 MG [20]): Active; inhibition of growth at 30 µM (U-87 MG [12]): > 40%; inhibition [2]: inactive; inhibition [13]: inactive; inhibition [3]: inactive; inhibition [14]: Active; inhibition of growth at 30 µM (MIA PaCa-2): > 40%; inhibition [15]: Active; inhibition [18]: 50%; inhibition [4]: inactive |
| CN(C)c1ccc(C(c2cc3c(cc2O)OCO3)N2CCCC2)cc1 (centres undefined) | > 6.70 | < 4.52 |  |
| Cc1ccnc(NC(c2ccccc2Cl)c2ccc3cccnc3c2O)c1 (centres undefined) | < 4.40 | 5.00 |  |
| Cc1ccnc(NC(c2cc(C)ccc2C)c2ccc3cccnc3c2O)c1 (centres undefined) | < 4.40 | < 5.00 |  |
| COc1cccc(C(c2ccc3cccnc3c2O)N2CCOCC2)c1OC (centres undefined) | 6.41 | 4.48 | inhibition of growth at 30 µM (U-87 MG [12]): 74% |
| Oc1cc2c(cc1C(Nc1ncccn1)c1ccc(F)cc1)OCO2 (centres undefined) | 4.90 | < 5.00 |  |
| O=C(O)c1ccccc1NC(c1ccccc1)c1ccc2cccnc2c1O (centres undefined) | 5.83 | < 5.00 |  |
| CCc1ccc(C(Nc2ccccn2)c2ccc3cccnc3c2O)cc1 (centres undefined) | 6.77 | 5.03 |  |
| CNC(=O)NC(c1cc(OC)c(OC)c(OC)c1)c1cc2c(cc1O)OCO2 (centres undefined) | < 4.40 | < 5.00 |  |
| CNC(=O)NC(c1ccc2c(c1)OCO2)c1cc2c(cc1O)OCO2 (centres undefined) | < 4.40 | < 5.00 |  |
| COc1ccc(C(c2cc3c(cc2O)OCO3)n2ccnc2)cc1 (centres undefined) | 6.21 | < 5.00 |  |
| Oc1c(C(Nc2ccccn2)c2ccccc2F)ccc2cccnc12 (centres undefined) | 6.33 | < 5.00 |  |
| COc1ccc(C(Nc2cc(C)ccn2)c2ccc3cccnc3c2O)cc1O (centres undefined) | 6.82 | < 5.00 |  |
| COc1cc(OC)c(C(c2cc3c(cc2O)OCO3)N2CCOCC2)c(OC)c1 (centres undefined) | 6.01 | 4.87 |  |
| Cc1ccnc(NC(c2ccc(OCc3ccccc3)cc2)c2ccc3cccnc3c2O)c1 (centres undefined) | 6.21 | 5.03 |  |
| Oc1cc2c(cc1C(Nc1ncccn1)c1ccc3c(c1)OCO3)OCO2 (centres undefined) | 5.93 | < 5.00 |  |
| Oc1c(C(Nc2ccccn2)c2c(Cl)cccc2Cl)ccc2cccnc12 (centres undefined) | 5.72 | 5.16 |  |
| CCOC(=O)c1ccccc1NC(c1ccccc1)c1ccc2cccnc2c1O (centres undefined) | > 6.70 | < 5.00 |  |
